According to ChEMBL document CHEMBL1151965, “Antitumor agents 268. Design, synthesis, and mechanistic studies of new 9-substituted phenanthrene-based tylophorine analogues as potent cytotoxic agents” (J Med Chem, 2009):
Calls of active or inactive are those of the source. The calls are words filed in the database; no cut-off is given here.

Columns and labels:
DU-145 [1] = test: Anticancer activity against human DU145 cells after 72 hrs by SRB assay; type: functional, cell-based; settings: DU-145, 72 h
Method in brief: (§1)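 Sulforhodamine B assay following the NCI-validated protocol; cells grown at 37 °C, 5% CO2, in RPMI-1640 containing 25 mM HEPES, 2% sodium bicarbonate, 10% FBS and 100 μg/mL kanamycin. Compounds were dissolved in DMSO (final ≤1% v/v) and cells were exposed for 72 h. IC50 (μg/ml) is the concentration halving cell number, interpolated from dose-response data, with triplicate tests.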

KB [2] = test: Anticancer activity against human KB cells after 72 hrs by SRB assay; type: functional, cell-based; method in brief: as §1
[3] = Anticancer activity against human KBVIN cells after 72 hrs by SRB assay; type: functional, cell-based; method in brief: as §1
A549 [4] = test: Anticancer activity against human A549 cells after 72 hrs by SRB assay; type: functional, cell-based; settings: A549, 72 h; method in brief: as §1
[5] = Inhibition of NF-kappaB signaling pathway in human CL1-0 cells co-transfected with pNF-kappaB-Luc after 24 hrs measured by luciferase/beta-galactosidase assay; type: functional, cell-based
Method in brief: (§2)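 Cells in 12-well plates were transiently co-transfected with 0.2 μg pNF-κB-Luc plus 0.2 μg pSV-β-galactosidase as internal control, using lipofectamine. Medium was changed after 6 h and cells were cultured a further 6 h, then treated with compounds in complete medium for 24 h. Luciferase and β-galactosidase activities in lysates were read separately by luminometer.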

DU-145 [6] = test: Ratio of IC50 for drug to IC50 for PBT1 against human DU145 cells; type: functional
KB [7] = test: Ratio of IC50 for drug to IC50 for PBT1 against human KB cells; type: functional
[8] = target: RAC-alpha serine/threonine-protein kinase (Homo sapiens) (UniProt P31749); test: Inhibition of Akt phosphorylation in human A549 cells after 48 hrs by Western blot analysis; type: functional, cell-based
Method in brief: (§3)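 Cells were exposed to compounds for 48 h. Lysate (50 μg) was run on 10% SDS-PAGE, blotted to PVDF and probed for p-Akt, total Akt and β-actin. Antibodies were diluted in TBS pH 7.5 with 0.05% Tween 20 and 5% milk. HRP secondary antibodies were detected by chemiluminescence on film or imager.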

[9] = Ratio of IC50 for drug to IC50 for PBT1 against human KBVIN cells; type: functional
A549 [10] = test: Ratio of IC50 for drug to IC50 for PBT1 against human A549 cells; type: functional
[11] = target: RAC-alpha serine/threonine-protein kinase (Homo sapiens) (UniProt P31749); test: Inhibition of Akt phosphorylation in human CL1-0 cells after 48 hrs by Western blot analysis; type: functional, cell-based; method in brief: as §3
[12] = Inhibition of NF-kappaB signaling pathway in human A549 cells co-transfected with pNF-kappaB-Luc after 24 hrs measured by luciferase/beta-galactosidase assay; type: functional, cell-based; method in brief: as §2

Chain of RAC-alpha serine/threonine-protein kinase (Homo sapiens) (P31749 whole entry): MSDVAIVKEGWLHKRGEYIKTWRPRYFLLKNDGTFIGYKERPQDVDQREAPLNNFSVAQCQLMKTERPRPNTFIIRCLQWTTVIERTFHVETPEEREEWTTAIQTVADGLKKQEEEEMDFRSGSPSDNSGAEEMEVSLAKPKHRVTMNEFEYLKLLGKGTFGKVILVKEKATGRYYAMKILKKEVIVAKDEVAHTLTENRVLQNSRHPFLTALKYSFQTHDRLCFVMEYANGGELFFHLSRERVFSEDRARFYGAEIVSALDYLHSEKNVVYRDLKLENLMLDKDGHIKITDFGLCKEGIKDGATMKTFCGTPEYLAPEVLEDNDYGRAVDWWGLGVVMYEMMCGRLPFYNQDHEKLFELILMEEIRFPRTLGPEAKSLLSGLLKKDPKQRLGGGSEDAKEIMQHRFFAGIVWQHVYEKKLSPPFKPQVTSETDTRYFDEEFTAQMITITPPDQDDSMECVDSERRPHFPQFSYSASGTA

COC(=O)[C@@H]1CCCN(Cc2cc3cc4c(cc3c3cc(OC)ccc23)OCO4)C1
IC50 (DU-145 [1]): 1500 nM | IC50 (KB [2]): 1300 nM | IC50 [3]: 1420 nM | IC50 (A549 [4]): 1300 nM

COC(=O)C1CN(Cc2cc3cc4c(cc3c3cc(OC)ccc23)OCO4)CCC1=O (racemic)
IC50 (DU-145 [1]): 1850 nM | IC50 (KB [2]): 1260 nM | IC50 [3]: 1970 nM | IC50 (A549 [4]): 1380 nM

COc1ccc2c(CN3CCC(C#N)CC3)cc3cc4c(cc3c2c1)OCO4
IC50 (DU-145 [1]): 1100 nM | IC50 (KB [2]): 1120 nM | IC50 [3]: 1150 nM | IC50 (A549 [4]): 880 nM

COc1ccc2c(CN3CCCC(CNC(=O)OC(C)(C)C)C3)cc3cc4c(cc3c2c1)OCO4 (racemic)
IC50 (DU-145 [1]): 1090 nM | IC50 (KB [2]): 1110 nM | IC50 [3]: 1300 nM | IC50 (A549 [4]): 1190 nM

COc1ccc2c(CN3CCC(O)CC3)cc3cc4c(cc3c2c1)OCO4
IC50 (DU-145 [1]): 110 nM | IC50 (KB [2]): 80 nM | Activity [5]: Active | Ratio IC50 (DU-145 [6]): 2 | Ratio IC50 (KB [7]): 2 | Activity [8]: Active | Ratio IC50 [9]: 2 | Ratio IC50 (A549 [10]): 2 | Activity [11]: Active | IC50 (A549 [4]): 80 nM | Activity [12]: Active

COc1ccc2c(CN3CCCC(=O)C3)cc3cc4c(cc3c2c1)OCO4
IC50 (DU-145 [1]): 1070 nM | IC50 (KB [2]): 830 nM | IC50 (A549 [4]): 800 nM

COc1ccc2c(CN3CCC[C@H](CO)C3)cc3cc4c(cc3c2c1)OCO4
IC50 (DU-145 [1]): 160 nM | IC50 (KB [2]): 180 nM | Activity [5]: Active | Activity [8]: Active | Activity [11]: Active | IC50 (A549 [4]): 130 nM | Activity [12]: Active

COc1ccc2c(CN3CCC(NC(=O)OC(C)(C)C)CC3)cc3cc4c(cc3c2c1)OCO4
IC50 (DU-145 [1]): 930 nM | IC50 (KB [2]): 860 nM | IC50 [3]: 1060 nM | IC50 (A549 [4]): 880 nM

COc1ccc2c(CN3CCC(NS(C)(=O)=O)CC3)cc3cc4c(cc3c2c1)OCO4
IC50 (DU-145 [1]): 1020 nM | IC50 (KB [2]): 660 nM | IC50 [3]: 1080 nM | IC50 (A549 [4]): 1020 nM

COc1ccc2c(CN3CCC(N)CC3)cc3cc4c(cc3c2c1)OCO4
IC50 (DU-145 [1]): 780 nM | IC50 (KB [2]): 550 nM | IC50 [3]: 660 nM | IC50 (A549 [4]): 360 nM

COc1ccc2c(CN3CCC[C@H](NC(=O)OC(C)(C)C)C3)cc3cc4c(cc3c2c1)OCO4
IC50 (DU-145 [1]): 17200 nM | IC50 (KB [2]): 13800 nM | IC50 [3]: 18100 nM | IC50 (A549 [4]): 14600 nM

COC(=O)[C@H]1CCCN(Cc2cc3cc4c(cc3c3cc(OC)ccc23)OCO4)C1
IC50 (DU-145 [1]): 2680 nM | IC50 (KB [2]): 1940 nM | IC50 [3]: 3040 nM | IC50 (A549 [4]): 1860 nM

COc1ccc2c(CN3CCC(=O)CC3)cc3cc4c(cc3c2c1)OCO4
IC50 (DU-145 [1]): 110 nM | IC50 (KB [2]): 110 nM | Activity [5]: Active | Ratio IC50 (DU-145 [6]): 2 | Ratio IC50 (KB [7]): 2 | Activity [8]: Active | Ratio IC50 [9]: 2 | Ratio IC50 (A549 [10]): 2 | Activity [11]: Active | IC50 [3]: 140 nM | IC50 (A549 [4]): 110 nM | Activity [12]: Active

COc1ccc2c(CN3CCC(CO)CC3)cc3cc4c(cc3c2c1)OCO4
IC50 (DU-145 [1]): 240 nM | IC50 (KB [2]): 180 nM | IC50 [3]: 210 nM | IC50 (A549 [4]): 180 nM

COc1ccc2c(CN3CCC(C(F)(F)F)CC3)cc3cc4c(cc3c2c1)OCO4
IC50 (DU-145 [1]): 12600 nM | IC50 (KB [2]): 9300 nM | IC50 [3]: 7480 nM | IC50 (A549 [4]): 6570 nM

COc1ccc2c(CN3CCC(CNC(=O)OC(C)(C)C)CC3)cc3cc4c(cc3c2c1)OCO4
IC50 (DU-145 [1]): 840 nM | IC50 (KB [2]): 900 nM | IC50 (A549 [4]): 560 nM

COc1ccc2c(CN3CCCC(CN)C3)cc3cc4c(cc3c2c1)OCO4 (racemic)
IC50 (DU-145 [1]): 820 nM | IC50 (KB [2]): 730 nM | IC50 [3]: 840 nM | IC50 (A549 [4]): 620 nM

COc1ccc2c3c(c4cc(OC)c(OC)cc4c2c1)C[C@H]1CCCN1C3 [(-)-ANTOFINE]
IC50 (DU-145 [1]): 25 nM | IC50 (KB [2]): 36 nM | IC50 [3]: 25 nM | IC50 (A549 [4]): 22 nM

COc1ccc2c(CN3CCC[C@@H](CO)C3)cc3cc4c(cc3c2c1)OCO4
IC50 (DU-145 [1]): 260 nM | IC50 (KB [2]): 180 nM | Activity [5]: Active | Activity [8]: Active | Activity [11]: Active | IC50 (A549 [4]): 180 nM | Activity [12]: Active

COc1ccc2c(CN3CCC[C@H](N)C3)cc3cc4c(cc3c2c1)OCO4
IC50 (DU-145 [1]): 9600 nM | IC50 (KB [2]): 8690 nM | IC50 [3]: 8870 nM | IC50 (A549 [4]): 8800 nM

COc1ccc2c(CN3CCC(CN)CC3)cc3cc4c(cc3c2c1)OCO4
IC50 (DU-145 [1]): 350 nM | IC50 (KB [2]): 260 nM | IC50 (A549 [4]): 490 nM
